Experimental data pooled from the literature.
Each line is one published result; the experiments were not run side by side.
Target: Serine/threonine-protein kinase PAK 4 (PAK4, Homo sapiens, UniProt O96013)

Structure (SMILES)	observed	technique	tested at	remaining binding
O=C(c1ccc(Nc2ncc(Cl)c(-c3ccc(Cl)s3)n2)cc1)N1CCC(N2CCCC2)CC1	binding	competition with immobilised ligand	1 µM	53%
CN(CCCC(F)(F)F)c1nccc(-c2cnn3ncccc23)n1	binding	–	1 µM	100%
CS(=O)(=O)NCC[C@H](NC(=O)c1cncc2c1cnn2-c1ccc(F)cc1)c1ccnc(S(C)(=O)=O)c1	cell-free assay	competition with immobilised ligand	1 µM	100%
CN(C)c1nccc(-c2cnc3ncccn23)n1	binding	–	1 µM	88%
O=C(NCc1ncc(C(F)(F)F)cc1Cl)c1ccc2c(c1)C1(CCS(=O)(=O)CC1)[C@H](C1CC1)N2S(=O)(=O)c1ccc(F)cc1	cell-free assay	competition with immobilised ligand	1 µM	100%
FC(F)(F)Oc1cccc(-c2cnc3ccc(-c4ccncc4)nn23)c1	cell-free assay	competition with immobilised ligand	5 µM	47%
CCC(=O)N[C@@H]1CC[C@H](C(=O)N(C)c2ccc(-c3nc4ccccc4o3)cc2)C1	cell-free assay	competition with immobilised ligand	1 µM	100%
C[C@@H]1CN(c2ccc3ncc(-c4ccc5[nH]nc(C6CC6)c5c4)n3n2)C[C@H](C)O1	binding	competition with immobilised ligand	0.5 µM	83%
CCN1CCN(Cc2ccc(C(=O)Nc3ccc(C)c(Oc4ccc5c(c4)CC(=O)N5)c3)cc2C(F)(F)F)CC1	binding	competition with immobilised ligand	1 µM	100%
C[C@H]1CCN(c2nccc(-c3cnn4ncccc34)n2)C1	binding	–	1 µM	95%
COc1ncc2cc3ccccc3nc2c1C#N	cell-free assay	competition with immobilised ligand	5 µM	97%
O=C(c1ccc(Nc2nccc(-c3cc4ccccc4s3)n2)cc1)N1CCC(N2CCCC2)CC1	binding	competition with immobilised ligand	1 µM	81%
O=C(N1CCS(=O)(=O)CC1)N1C[C@H](c2ccc(OC(F)(F)F)cc2)C[C@H](c2nc(C3CC3)no2)C1	cell-free assay	competition with immobilised ligand	1 µM	100%
CNC(=O)[C@@H]1CC[C@@H](n2c(-c3ccc4cnccc4c3)nc3ccc(C(=O)NCc4cccc(C(N)=O)c4)cc32)C1	binding	competition with immobilised ligand	1 µM	100%
O=C(c1ccc(Nc2ncc(Cl)c(-c3cc4ccccc4s3)n2)cc1)N1CCC(N2CCCC2)CC1	binding	competition with immobilised ligand	1 µM	77%
COc1ccnn2ncc(-c3ccnc(N(C)C)n3)c12	binding	–	1 µM	85%
O=C(NS(=O)(=O)c1ccc(NCC2CCOCC2)c([N+](=O)[O-])c1)c1ccc(N2CCN(Cc3ccc(C(F)(F)F)cc3-c3ccc(Cl)cc3)CC2)cc1Oc1cnc2[nH]ccc2c1	cell-free assay	competition with immobilised ligand	1 µM	93%
CN(c1nccc(-c2cnn3ncccc23)n1)C1CC1	binding	–	1 µM	100%
CN1CCN(c2cnc3c(C4CCN(C(=O)c5ccc(OC(F)(F)F)cc5N)CC4)ncnc3c2)CC1	cell-free assay	competition with immobilised ligand	1 µM	91%
COc1cnc(Nc2cccc(S(N)(=O)=O)c2)nc1N1CCN(c2ccccc2)C(=O)C1	binding	competition with immobilised ligand	1 µM	100%
C[C@@H](c1cccc(C#N)c1)n1cc(Cl)cc(C(N)=O)c1=N	cell-free assay	competition with immobilised ligand	1 µM	100%
N[C@@H]1CCN(c2nccc(-c3cnn4ncccc34)n2)C1	binding	–	1 µM	100%
Cc1nc(N2CC[C@@H](O)C2)ncc1-c1cc(C(F)(F)F)cc2[nH]ncc12	cell-free assay	competition with immobilised ligand	1 µM	100%
Cc1cnn2ncc(-c3ccnc(N(C)C)n3)c2c1	binding	–	1 µM	100%
O=C(Nc1c[nH]nc1C(=O)NC1CCNCC1)c1cc(F)cc(F)c1	binding	competition with immobilised ligand	1 µM	100%
